In brackets after ≈: the same amount, converted by molar mass.
Columns and labels:
Staphylococcus aureus [1] = assay: Antibacterial activity against Staphylococcus aureus 1218 after 18 to 24 hrs by agar dilution method; format: functional
Summary of the method: (§1)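 MICs were determined by agar dilution on test agar. An overnight tryptosoy broth culture was diluted in the same broth to about 10⁶ cells/mL and spotted with an inoculating device onto agar containing serial twofold dilutions of compound. Plates were incubated at 37 °C for 18–20 h, and the MIC was the lowest concentration with no visible growth.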

Staphylococcus = assay: Antibacterial activity against coagulase negative Staphylococcus after 18 to 24 hrs by agar dilution method; format: functional
Summary of the method: (§2)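 Agar dilution on test agar holding serial twofold dilutions of compound. Overnight tryptosoy broth cultures were diluted in the same broth to about 10⁶ cells/mL and spotted with an inoculating device. Plates were incubated at 37 °C for 18–20 h.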

Enterococcus faecalis = assay: Antibacterial activity against Enterococcus faecalis 2347 after 18 to 24 hrs by agar dilution method; format: functional; summary of the method: as §1
Streptococcus pyogenes = assay: Antibacterial activity against Streptococcus pyogenes 9889 after 18 to 24 hrs by agar dilution method; format: functional; summary of the method: as §2
Streptococcus agalactiae [2] = assay: Antibacterial activity against Streptococcus agalactiae 32 after 18 to 24 hrs by agar dilution method; format: functional; summary of the method: as §1
Streptococcus pneumoniae = assay: Antibacterial activity against Streptococcus pneumoniae 0025 after 18 to 24 hrs by agar dilution method; format: functional; summary of the method: as §1
Haemophilus influenzae = assay: Antibacterial activity against Haemophilus influenzae 1210 after 18 to 24 hrs by agar dilution method; format: functional; summary of the method: as §1
Escherichia coli [3] = assay: Antibacterial activity against Escherichia coli 04 after 18 to 24 hrs by agar dilution method; format: functional; summary of the method: as §1
Klebsiella pneumoniae [4] = assay: Antibacterial activity against Klebsiella pneumoniae 523 after 18 to 24 hrs by agar dilution method; format: functional; summary of the method: as §1
Citrobacter freundii = assay: Antibacterial activity against Citrobacter freundii 323 after 18 to 24 hrs by agar dilution method; format: functional; summary of the method: as §1
Enterobacter cloacae [5] = assay: Antibacterial activity against Enterobacter cloacae 34 after 18 to 24 hrs by agar dilution method; format: functional; summary of the method: as §1
Serratia marcescens [6] = assay: Antibacterial activity against Serratia marcescens 3349 after 18 to 24 hrs by agar dilution method; format: functional; summary of the method: as §1
Acinetobacter baumannii = assay: Antibacterial activity against Acinetobacter baumannii 2289 after 18 to 24 hrs by agar dilution method; format: functional; summary of the method: as §1
Pseudomonas aeruginosa [7] = assay: Antibacterial activity against Pseudomonas aeruginosa 5455 after 18 to 24 hrs by agar dilution method; format: functional; summary of the method: as §1
Streptococcus agalactiae [8] = assay: Antibacterial activity against Streptococcus agalactiae B after 18 to 24 hrs by agar dilution method; format: functional; summary of the method: as §1
Enterococcus durans = assay: Antibacterial activity against Streptococcus durans D after 18 to 24 hrs by agar dilution method; format: functional; summary of the method: as §1
Priestia megaterium = assay: Antibacterial activity against Bacillus megaterium after 18 to 24 hrs by agar dilution method; format: functional; summary of the method: as §1
Pseudomonas aeruginosa [9] = assay: Antibacterial activity against Pseudomonas aeruginosa 9027 after 18 to 24 hrs by agar dilution method; format: functional; summary of the method: as §1
Staphylococcus aureus [10] = assay: Antibacterial activity against Staphylococcus aureus giorgio after 18 to 24 hrs by agar dilution method; format: functional; summary of the method: as §1
Staphylococcus aureus [11] = assay: Antibacterial activity against Staphylococcus aureus 209P after 18 to 24 hrs by agar dilution method; format: functional; summary of the method: as §1
Staphylococcus aureus [12] = assay: Antibacterial activity against Staphylococcus aureus 503 after 18 to 24 hrs by agar dilution method; format: functional; summary of the method: as §1
Micrococcus luteus = assay: Antibacterial activity against Micrococcus luteus ATCC 9341 after 18 to 24 hrs by agar dilution method; format: functional; summary of the method: as §1
Pseudomonas aeruginosa [13] = assay: Antibacterial activity against Pseudomonas aeruginosa 77/2 after 18 to 24 hrs by agar dilution method; format: functional; summary of the method: as §1
Pseudomonas aeruginosa [14] = assay: Antibacterial activity against Pseudomonas aeruginosa 110/2 after 18 to 24 hrs by agar dilution method; format: functional; summary of the method: as §1
Pseudomonas aeruginosa [15] = assay: Antibacterial activity against Pseudomonas aeruginosa 880/2 after 18 to 24 hrs by agar dilution method; format: functional; summary of the method: as §1
Burkholderia cepacia = assay: Antibacterial activity against Pseudomonas cepacia after 18 to 24 hrs by agar dilution method; format: functional; summary of the method: as §1
Escherichia coli [16] = assay: Antibacterial activity against Escherichia coli 086 after 18 to 24 hrs by agar dilution method; format: functional; summary of the method: as §1
Escherichia coli [17] = assay: Antibacterial activity against Escherichia coli 0114 after 18 to 24 hrs by agar dilution method; format: functional; summary of the method: as §1
Escherichia coli [18] = assay: Antibacterial activity against Escherichia coli 0126 after 18 to 24 hrs by agar dilution method; format: functional; summary of the method: as §1
Escherichia coli [19] = assay: Antibacterial activity against Escherichia coli V6311/65 after 18 to 24 hrs by agar dilution method; format: functional; summary of the method: as §1
Escherichia coli [20] = assay: Antibacterial activity against Escherichia coli TEM after 18 to 24 hrs by agar dilution method; format: functional; summary of the method: as §1
Escherichia coli [21] = assay: Antibacterial activity against Escherichia coli 1507 after 18 to 24 hrs by agar dilution method; format: functional; summary of the method: as §1
Salmonella typhimurium = assay: Antibacterial activity against Salmonella Typhimurium after 18 to 24 hrs by agar dilution method; format: functional, Salmonella enterica subsp. enterica serovar Typhimurium; settings: Salmonella enterica; summary of the method: as §1
Salmonella typhi = assay: Antibacterial activity against Salmonella typhi after 18 to 24 hrs by agar dilution method; format: functional, Salmonella enterica subsp. enterica serovar Typhi; settings: Salmonella enterica
Summary of the method: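 Agar dilution on test agar with serial twofold dilutions of compound. Overnight tryptosoy broth cultures diluted in the same broth to about 10⁶ cells/mL, then applied with an inoculating device. Plates incubated at 37 °C for 18–20 h.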

Salmonella = assay: Antibacterial activity against Salmonella orion after 18 to 24 hrs by agar dilution method; format: functional; summary of the method: as §1
[22] = Antibacterial activity against Salmonella give after 18 to 24 hrs by agar dilution method; format: functional, Salmonella enterica subsp. enterica serovar Give; settings: Salmonella enterica; summary of the method: as §1
Serratia marcescens [23] = assay: Antibacterial activity against Serratia marcescens 370 after 18 to 24 hrs by agar dilution method; format: functional; summary of the method: as §1
Klebsiella pneumoniae [24] = assay: Antibacterial activity against Klebsiella pneumoniae 477 after 18 to 24 hrs by agar dilution method; format: functional; summary of the method: as §1
Proteus mirabilis [25] = assay: Antibacterial activity against Proteus mirabilis 112/3 after 18 to 24 hrs by agar dilution method; format: functional; summary of the method: as §1
Enterobacter cloacae [26] = assay: Antibacterial activity against Enterobacter cloacae after 18 to 24 hrs by agar dilution method; format: functional; summary of the method: as §1
Enterobacter cloacae [27] = assay: Antibacterial activity against Enterobacter cloacae 417 after 18 to 24 hrs by agar dilution method; format: functional; summary of the method: as §1
Serratia marcescens [28] = assay: Antibacterial activity against Serratia marcescens 6093 after 18 to 24 hrs by agar dilution method; format: functional; summary of the method: as §1
Serratia marcescens [29] = assay: Antibacterial activity against Serratia marcescens 14273 after 18 to 24 hrs by agar dilution method; format: functional; summary of the method: as §1
Proteus mirabilis [30] = assay: Antibacterial activity against Proteus mirabilis 174/3 after 18 to 24 hrs by agar dilution method; format: functional; summary of the method: as §1
Proteus vulgaris = assay: Antibacterial activity against Proteus vulgaris 868 after 18 to 24 hrs by agar dilution method; format: functional; summary of the method: as §1
Providencia rettgeri [31] = assay: Antibacterial activity against Proteus rettgeri 936 after 18 to 24 hrs by agar dilution method; format: functional; summary of the method: as §1
Providencia rettgeri [32] = assay: Antibacterial activity against Proteus rettgeri 937 after 18 to 24 hrs by agar dilution method; format: functional; summary of the method: as §1
Pasteurella multocida = assay: Antibacterial activity against Pasteurella multocida after 18 to 24 hrs by agar dilution method; format: functional; summary of the method: as §1
Trueperella pyogenes = assay: Antibacterial activity against Corynebacterium pyogenes after 18 to 24 hrs by agar dilution method; format: functional; summary of the method: as §1
[33] = system: Corynebacterium diphtheriae; assay: Antibacterial activity against Corynebacterium diphtheriae after 18 to 24 hrs by agar dilution method; format: functional; summary of the method: as §1
Bacillus subtilis = assay: Antibacterial activity against Bacillus subtilis ATCC 6633 after 18 to 24 hrs by agar dilution method; format: functional; summary of the method: as §1
[34] = Antibacterial activity against Salmonella oranienburg after 18 to 24 hrs by agar dilution method; format: functional, Salmonella enterica subsp. enterica serovar Oranienburg; settings: Salmonella enterica; summary of the method: as §1

C[C@@H](O)C1C(=O)N2C(C(=O)O)=C(S[C@@H]3CN[C@H](CN4CCNS4(=O)=O)C3)[C@H](C)C12 (stereo partly specified)
MIC (Staphylococcus aureus [1]): 3.12 µg/mL (≈ 6.99 µM)
MIC (Staphylococcus): 0.098 µg/mL (≈ 0.219 µM)
MIC (Enterococcus faecalis): 6.25 µg/mL (≈ 14 µM)
MIC (Streptococcus pyogenes): 0.01 µg/mL (≈ 0.0224 µM)
MIC (Streptococcus agalactiae [2]): 0.02 µg/mL (≈ 0.0448 µM)
MIC (Streptococcus pneumoniae): 0.02 µg/mL (≈ 0.0448 µM)
MIC (Haemophilus influenzae): 6.25 µg/mL (≈ 14 µM)
MIC (Escherichia coli [3]): 0.049 µg/mL (≈ 0.11 µM)
MIC (Klebsiella pneumoniae [4]): 0.049 µg/mL (≈ 0.11 µM)
MIC (Citrobacter freundii): 0.049 µg/mL (≈ 0.11 µM)
MIC (Enterobacter cloacae [5]): 0.049 µg/mL (≈ 0.11 µM)
MIC (Serratia marcescens [6]): 0.049 µg/mL (≈ 0.11 µM)
MIC (Acinetobacter baumannii): 12.5 µg/mL (≈ 28 µM)
MIC (Pseudomonas aeruginosa [7]): 0.781 µg/mL (≈ 1.75 µM)

C[C@@H](O)[C@H]1C(=O)N2C(C(=O)O)=C(S[C@@H]3CN[C@H](C(=O)N(C)C)C3)[C@H](C)[C@H]12 [MEROPENEM]
MIC (Streptococcus agalactiae [8]): 0.05 µg/mL (≈ 0.13 µM)
MIC (Enterococcus durans): 0.8 µg/mL (≈ 2.09 µM)
MIC (Priestia megaterium): 0.05 µg/mL (≈ 0.13 µM)
MIC (Pseudomonas aeruginosa [9]): 0.4 µg/mL (≈ 1.04 µM)
MIC (Staphylococcus aureus [1]): 6.25 µg/mL (≈ 16.3 µM)
MIC (Staphylococcus): 0.098 µg/mL (≈ 0.256 µM)
MIC (Enterococcus faecalis): 12.5 µg/mL (≈ 32.6 µM)
MIC (Streptococcus pyogenes): 0.013 µg/mL (≈ 0.0339 µM)
MIC (Streptococcus agalactiae [2]): 0.049 µg/mL (≈ 0.128 µM)
MIC (Streptococcus pneumoniae): 0.01 µg/mL (≈ 0.0261 µM)
MIC (Haemophilus influenzae): 3.12 µg/mL (≈ 8.15 µM)
MIC (Escherichia coli [3]): 0.049 µg/mL (≈ 0.128 µM)
MIC (Klebsiella pneumoniae [4]): 0.025 µg/mL (≈ 0.0652 µM)
MIC (Citrobacter freundii): 0.025 µg/mL (≈ 0.0652 µM)
MIC (Enterobacter cloacae [5]): 0.025 µg/mL (≈ 0.0652 µM)
MIC (Serratia marcescens [6]): 0.049 µg/mL (≈ 0.128 µM)
MIC (Acinetobacter baumannii): 12.5 µg/mL (≈ 32.6 µM)
MIC (Pseudomonas aeruginosa [7]): 1.56 µg/mL (≈ 4.08 µM)
MIC (Staphylococcus aureus [10]): 0.1 µg/mL (≈ 0.261 µM)
MIC (Staphylococcus aureus [11]): 0.1 µg/mL (≈ 0.261 µM)
MIC (Staphylococcus aureus [12]): 0.05 µg/mL (≈ 0.13 µM)
MIC (Micrococcus luteus): 0.05 µg/mL (≈ 0.13 µM)
MIC (Pseudomonas aeruginosa [13]): 0.8 µg/mL (≈ 2.09 µM)
MIC (Pseudomonas aeruginosa [14]): 0.4 µg/mL (≈ 1.04 µM)
MIC (Pseudomonas aeruginosa [15]): 0.2 µg/mL (≈ 0.522 µM)
MIC (Burkholderia cepacia): 0.4 µg/mL (≈ 1.04 µM)
MIC (Escherichia coli [16]): 0.05 µg/mL (≈ 0.13 µM)
MIC (Escherichia coli [17]): 0.02 µg/mL (≈ 0.0522 µM)
MIC (Escherichia coli [18]): 0.05 µg/mL (≈ 0.13 µM)
MIC (Escherichia coli [19]): 0.01 µg/mL (≈ 0.0261 µM)
MIC (Escherichia coli [20]): 0.02 µg/mL (≈ 0.0522 µM)
MIC (Escherichia coli [21]): 0.02 µg/mL (≈ 0.0522 µM)
MIC (Salmonella typhimurium): 0.05 µg/mL (≈ 0.13 µM)
MIC (Salmonella typhi): 0.01 µg/mL (≈ 0.0261 µM)
MIC (Salmonella): 0.1 µg/mL (≈ 0.261 µM)
MIC [22]: 0.02 µg/mL (≈ 0.0522 µM)
MIC (Serratia marcescens [23]): 0.05 µg/mL (≈ 0.13 µM)
MIC (Klebsiella pneumoniae [24]): 0.05 µg/mL (≈ 0.13 µM)
MIC (Proteus mirabilis [25]): 0.1 µg/mL (≈ 0.261 µM)
MIC (Enterobacter cloacae [26]): 0.01 µg/mL (≈ 0.0261 µM)
MIC (Enterobacter cloacae [27]): 0.01 µg/mL (≈ 0.0261 µM)
MIC (Serratia marcescens [28]): 0.05 µg/mL (≈ 0.13 µM)
MIC (Serratia marcescens [29]): 0.2 µg/mL (≈ 0.522 µM)
MIC (Proteus mirabilis [30]): 0.1 µg/mL (≈ 0.261 µM)
MIC (Proteus vulgaris): 0.1 µg/mL (≈ 0.261 µM)
MIC (Providencia rettgeri [31]): 0.1 µg/mL (≈ 0.261 µM)
MIC (Providencia rettgeri [32]): 0.05 µg/mL (≈ 0.13 µM)
MIC (Pasteurella multocida): 0.05 µg/mL (≈ 0.13 µM)
MIC (Trueperella pyogenes): 0.05 µg/mL (≈ 0.13 µM)
MIC [33]: 0.02 µg/mL (≈ 0.0522 µM)
MIC (Bacillus subtilis): 0.05 µg/mL (≈ 0.13 µM)
MIC [34]: 0.05 µg/mL (≈ 0.13 µM)
